Results from ChEMBL document CHEMBL3856229, “Hybrid Antibiotic Overcomes Resistance in P. aeruginosa by Enhancing Outer Membrane Penetration and Reducing Efflux” (J Med Chem, 2016).
Activity calls are given as the source filed them. No cut-off for these calls is given here.

Key:
[1] = test system: Pseudomonas aeruginosa; assay: Antibacterial activity against extremely drug-resistant Pseudomonas aeruginosa isolate 104354 infected in Galleria mellonella assessed as larvae survival at 50 mg/kg administered as single dose measured after 24 hrs (reference value: 27 %); type: functional; settings: isolate 104354, 24 h
Outline: (§1)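 Galleria mellonella larvae were infected with 10^6 CFU of XDR P. aeruginosa #104354, resistant to all antipseudomonal classes except colistin. A single injected drug dose was given 2 h post-infection: 50 mg/kg with survival read at 24 h, or 75 mg/kg with survival read at 96 h. Controls were infected untreated larvae and PBS-injected larvae. Two independent experiments of 15 larvae each (n = 30).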

[2] = test system: Pseudomonas aeruginosa; assay: Induction of outer membrane permeabilization in Pseudomonas aeruginosa PAO1 assessed as accumulation of propidium iodide at 8 ug/ml after 3 to 4 hrs by fluorescence microscopy; type: functional
Outline: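 PAO1 cells were treated with 8 µg/mL for 3 h at 37 °C, then stained with the membrane-impermeable nucleic-acid dye propidium iodide. Fluorescence microscopy and DIC imaging were compared against untreated cells.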

[3] = test system: Pseudomonas aeruginosa; assay: Antibacterial activity against Pseudomonas aeruginosa PAO1 assessed as fractional inhibitory concentration index after 18 hrs in presence of erythromycin by checkerboard method; type: functional
Outline: (§2)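 Checkerboard combinations of the hybrid with each partner antibiotic were tested against P. aeruginosa PAO1. Interaction is expressed as the fractional inhibitory concentration (FIC) index: ≤0.5 means synergy, 1–2 no interaction, ≥4 antagonism.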

[4] = test system: Staphylococcus aureus; assay: Antibacterial activity against methicillin-resistant Staphylococcus aureus ATCC 33592 after 24 hrs by microtitre broth dilution method; type: functional; settings: ATCC 33592, 24 h
[5] = test system: Acinetobacter baumannii; assay: Antibacterial activity against fluoroquinolone resistant Acinetobacter baumannii isolate ABO28; type: functional
[6] = test system: Staphylococcus epidermidis; assay: Antibacterial activity against methicillin-resistant Staphylococcus epidermidis isolate CAN-ICU 61589 after 24 hrs by microtitre broth dilution method; type: functional; settings: isolate CAN-ICU 61589, 24 h
[7] = test system: Escherichia coli; assay: Antibacterial activity against fluoroquinolone resistant Escherichia coli isolate 98550 harboring beta-lactamase CTX-M-15/OXA-1; type: functional
[8] = test system: Pseudomonas aeruginosa; assay: Antibacterial activity against extremely drug-resistant Pseudomonas aeruginosa isolate 104354 infected in Galleria mellonella assessed as larvae survival administered as single dose measured after 24 to 96 hrs; type: functional; outline: as §1
[9] = test system: Escherichia coli; assay: Antibacterial activity against fluoroquinolone resistant Escherichia coli isolate N-10-1631 harboring beta-lactamase CTX-M-15/OXA-1; type: functional
[10] = test system: Pseudomonas aeruginosa; assay: Ratio of MIC for Pseudomonas aeruginosa PAO1 after 25 serial passages to MIC for Pseudomonas aeruginosa PAO1 prior to 25 serial passages; type: functional
Outline: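 P. aeruginosa PAO1 exposed to sub-inhibitory (0.5 x MIC) drug over successive subcultures as a resistance-selection procedure. MIC compared after versus before passaging.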

[11] = test system: Pseudomonas aeruginosa; assay: Antibacterial activity against multidrug/extremely drug-resistant/Pseudomonas aeruginosa isolate PA260-97103 in presence of <= 4 ug/ml of ciprofloxacin (reference value: 1 ug/ml); type: functional
[12] = test system: Staphylococcus epidermidis; assay: Antibacterial activity against methicillin-susceptible Staphylococcus epidermidis isolate CANWARD-2008 81388 after 24 hrs by microtitre broth dilution method; type: functional; settings: isolate CANWARD-2008 81388, 24 h
[13] = test system: Pseudomonas aeruginosa; assay: Antibacterial activity against multidrug-resistant/tobramycin-susceptible Pseudomonas aeruginosa isolate 84745; type: functional
[14] = Toxicity in Galleria mellonella upto 96 hrs
Outline: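 Tolerability test in Galleria mellonella larvae, injected with doses up to a maximum of 600 mg/kg.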

[15] = test system: Pseudomonas aeruginosa; assay: Antibacterial activity against Pseudomonas aeruginosa PAO1 assessed as fractional inhibitory concentration index after 18 hrs in presence of rifampicin by checkerboard method; type: functional; outline: as §2
[16] = test system: Escherichia coli; assay: Antibacterial activity against of wild-type Escherichia coli isolate 79768; type: functional
[17] = Cytotoxicity against human JIMT1 cells assessed as reduction in cell viability after 48 hrs by MTS assay; type: toxicity, cell-based, JIMT-1
[18] = test system: Pseudomonas aeruginosa; assay: Antibacterial activity against multidrug-resistant/tobramycin-susceptible Pseudomonas aeruginosa isolate 79199; type: functional
[19] = test system: Pseudomonas aeruginosa; assay: Antibacterial activity against multidrug/extremely drug-resistant Pseudomonas aeruginosa isolate PA264-104354 in presence of <= 4 ug/ml of ciprofloxacin (reference value: 4 ug/ml); type: functional
[20] = test system: Pseudomonas aeruginosa; assay: Antibacterial activity against multidrug-resistant/tobramycin-susceptible Pseudomonas aeruginosa isolate 85322; type: functional
[21] = test system: Pseudomonas aeruginosa; assay: Antibacterial activity against Pseudomonas aeruginosa ATCC 27853 after 24 hrs by microtitre broth dilution method; type: functional; settings: ATCC 27853, 24 h
[22] = test system: Pseudomonas aeruginosa; assay: Potentiation of ciprofloxacin induced antibacterial activity against pandrug-resistant Pseudomonas aeruginosa isolate 101243 assessed as ciprofloxacin MIC at <= […] ug/ml (reference value: 2 ug/ml); type: functional
[23] = test system: Pseudomonas aeruginosa; assay: Antibacterial activity against Pseudomonas aeruginosa PAO1 assessed as fractional inhibitory concentration index after 18 hrs in presence of gentamicin by checkerboard method; type: functional; outline: as §2
[24] = test system: Pseudomonas aeruginosa; assay: Antibacterial activity against Pseudomonas aeruginosa PAO1 assessed as fractional inhibitory concentration index after 18 hrs in presence of ceftazidime by checkerboard method; type: functional; outline: as §2
[25] = test system: Klebsiella pneumoniae; assay: Antibacterial activity against Klebsiella pneumoniae ATCC 13883 after 24 hrs by microtitre broth dilution method; type: functional; settings: ATCC 13883, 24 h
[26] = test system: Pseudomonas aeruginosa; assay: Antimicrobial activity against Pseudomonas aeruginosa PAO1 assessed as cell membrane blebbing at 8 ug/ml after 3 to 4 hrs by uranyl acetate staining based transmission electron microscopy; type: functional
Outline: (§3)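 PAO1 in Mueller-Hinton broth was exposed to 8 µg/mL at 37 °C (3 h in the legend, 4 h in the text). Untreated cells were the reference. Morphology was imaged by transmission electron microscopy at 75 kV.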

[27] = Selectivity ratio of MIC for Pseudomonas aeruginosa PAO1 to MIC for Pseudomonas aeruginosa PAO750; type: functional
Outline: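 MICs were measured in PAO1 and in PAO750. PAO750 is a PAO1 derivative lacking the MexAB-OprM, MexCD-OprJ, MexEF-OprN, MexJK and MexXY efflux pumps and the outer membrane protein OpmH.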

[28] = Cytotoxicity against human DU145 cells assessed as reduction in cell viability after 48 hrs by MTS assay; type: toxicity, cell-based, DU-145
[29] = test system: Pseudomonas aeruginosa; assay: Potentiation of moxifloxacin induced antibacterial activity against multidrug/extremely drug-resistant Pseudomonas aeruginosa isolate PA262-101856 assessed as moxifloxacin MIC at <= […] ug/ml (reference value: […] to […] ug/ml); type: functional
[30] = test system: Escherichia coli; assay: Antibacterial activity against fluoroquinolone resistant Escherichia coli isolate 90789 harboring beta-lactamase KPC-3/TEM-1; type: functional
[31] = test system: Pseudomonas aeruginosa; assay: Antimicrobial activity against Pseudomonas aeruginosa PAO1 assessed as outer membrane damage at 8 ug/ml after 3 to 4 hrs by uranyl acetate staining based transmission electron microscopy; type: functional; outline: as §3
[32] = test system: Pseudomonas aeruginosa; assay: Potentiation of moxifloxacin induced antibacterial activity against multidrug/extremely drug-resistant Pseudomonas aeruginosa isolate PA260-97103 assessed as moxifloxacin MIC at <= […] ug/ml (reference value: […] to […] ug/ml); type: functional
[33] = test system: Pseudomonas aeruginosa; assay: Antibacterial activity against pandrug-resistant Pseudomonas aeruginosa isolate 101243 in presence of <= 4 ug/ml of moxifloxacin (reference value: 8 ug/ml); type: functional
[34] = test system: Pseudomonas aeruginosa; assay: Antibacterial activity against Pseudomonas aeruginosa PAO1 assessed as fractional inhibitory concentration index after 18 hrs in presence of colistin by checkerboard method; type: functional; outline: as §2

COc1c(N2C[C@@H]3CCCN(CCCCCCCCCCCCO[C@@H]4[C@@H](O[C@H]5O[C@H](CO)[C@@H](O)[C@H](N)[C@H]5O)[C@H](N)C[C@H](N)[C@H]4O[C@H]4O[C@H](CN)[C@@H](O)C[C@H]4N)[C@@H]3C2)c(F)cc2c(=O)c(C(=O)O)cn(C3CC3)c12.Cl.Cl.Cl.Cl.Cl
survival at 50 mg/kg [1]: 100%
Activity [2]: Active
fractional inhibitory concentration index (FICI) [3]: 0.26
MIC [4]: 1 µg/mL
MIC [5]: 8 to 64 µg/mL
MIC [6]: 16 µg/mL
MIC [7]: ≥ 64 µg/mL
Activity [8]: Dose-dependent effect
MIC [9]: ≥ 64 µg/mL
Ratio [10]: 2
MIC [11]: < 0.25 µg/mL
MIC [12]: 2 µg/mL
MIC [13]: 8 µg/mL
MTD at 96 h [14]: 600 mg/kg
fractional inhibitory concentration index (FICI) [15]: 0.15
MIC [16]: ≤ 2 µg/mL
CC50 at 48 h [17]: > 30 µM
MIC [18]: 8 µg/mL
MIC [19]: < 0.5 µg/mL
MIC [20]: 8 µg/mL
MIC [21]: 4 µg/mL
MIC [22]: 0.06 µg/mL
fractional inhibitory concentration index (FICI) [23]: 5
fractional inhibitory concentration index (FICI) [24]: 0.37
MIC [25]: 1 µg/mL
Activity [26]: Active
Selectivity ratio [27]: 8
CC50 at 48 h [28]: > 30 µM
MIC [29]: 2 µg/mL
MIC [30]: ≥ 64 µg/mL
Activity [31]: Active
MIC [32]: 1 µg/mL
MIC [33]: < 1 µg/mL
fractional inhibitory concentration index (FICI) [34]: 0.37
